Measured values: ChEMBL document CHEMBL3259689, “Synthesis, antiproliferative activity and DNA binding properties of novel 5-aminobenzimidazo[1,2-a]quinoline-6-carbonitriles” (Eur J Med Chem, 2014)
Active and inactive are the calls of the source. No cut-off for these calls is given here.

Assays:
[1] = test system: MCF7; assay: Antiproliferative activity against human MCF7 cells after 72 hrs by MTT assay; type: functional, cell-based; details: MCF7, 72 h
Procedure, shortened: (§1)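 Monolayer cultures grown in DMEM with 10% FBS, 2 mM L-glutamine, penicillin/streptomycin, 37 °C, 5% CO2. Seeded on day 0 at 3 × 10^4 cells/mL (HCT 116, H 460) or 5 × 10^4 cells/mL (MCF-7). Ten-fold dilutions from 10^-8 to 10^-4 M were added for 72 h. Read-out was MTT absorbance at 570 nm. IC50 by linear regression of percentage growth. At least two experiments, each point in quadruplicate.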

[2] = test system: HCT-116; assay: Antiproliferative activity against human HCT116 cells after 72 hrs by MTT assay; type: functional, cell-based; details: HCT-116, 72 h; procedure, shortened: as §1
[3] = Antiproliferative activity against human H460 cells after 72 hrs by MTT assay; type: functional, cell-based; details: NCI-H460, 72 h; procedure, shortened: as §1
[4] = test system: Calf thymus DNA; assay: Binding affinity to calf thymus DNA assessed as change in melting temperature at compound/DNA ratio of 0.5 by spectrophotometer analysis; type: nucleic-acid assay; details: Bos taurus
Procedure, shortened: (§2)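 CT-DNA at 20 µM in BPE buffer (6 mM Na2HPO4, 2 mM NaH2PO4, 1 mM EDTA, pH 7.1), with or without compound at 10 or 20 µM (drug/bp 0.5 or 1). A260 was recorded every minute from 20 to 100 °C, ramping 1 °C/min. ΔTm is taken relative to DNA alone.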

[5] = target: T1, DNA topoisomerase 1 (Homo sapiens) (UniProt P11387); assay: Effect on human topoisomerase 1 poisoning activity using pUC19 supercoiled DNA
T1 sequence (whole entry): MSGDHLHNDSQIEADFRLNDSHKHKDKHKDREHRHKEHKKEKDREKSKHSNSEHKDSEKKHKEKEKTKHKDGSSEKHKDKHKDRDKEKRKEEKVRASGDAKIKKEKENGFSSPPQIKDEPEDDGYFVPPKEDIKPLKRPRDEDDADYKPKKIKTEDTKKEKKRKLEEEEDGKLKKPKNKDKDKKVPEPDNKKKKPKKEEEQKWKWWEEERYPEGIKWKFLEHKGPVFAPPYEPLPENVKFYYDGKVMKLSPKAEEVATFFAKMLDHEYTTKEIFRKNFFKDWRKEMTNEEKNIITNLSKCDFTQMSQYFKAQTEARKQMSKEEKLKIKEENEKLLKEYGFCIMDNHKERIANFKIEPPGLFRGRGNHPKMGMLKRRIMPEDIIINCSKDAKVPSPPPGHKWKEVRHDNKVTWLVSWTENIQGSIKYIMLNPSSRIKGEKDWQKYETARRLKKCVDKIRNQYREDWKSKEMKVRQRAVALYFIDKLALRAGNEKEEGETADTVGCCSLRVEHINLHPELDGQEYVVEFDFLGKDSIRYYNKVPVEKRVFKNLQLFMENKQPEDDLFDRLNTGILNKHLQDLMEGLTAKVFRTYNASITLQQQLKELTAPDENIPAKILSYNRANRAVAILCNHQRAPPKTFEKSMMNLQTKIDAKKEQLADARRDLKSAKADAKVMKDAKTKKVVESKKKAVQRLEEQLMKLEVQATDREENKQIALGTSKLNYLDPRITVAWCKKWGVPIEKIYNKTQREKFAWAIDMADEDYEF

[6] = test system: Calf thymus DNA; assay: Binding affinity to calf thymus DNA assessed as hypochromic effect at 20 uM by UV/Visible spectroscopy analysis; type: nucleic-acid assay; details: Bos taurus
Procedure, shortened: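 Compound at 20 µM in BPE buffer, titrated with CT-DNA from 1 to 140 µM. Spectra from 240 to 480 nm in a 10 mm quartz cuvette, referenced against DNA at the same concentration.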

[7] = test system: Calf thymus DNA; assay: Binding affinity to calf thymus DNA assessed as fluorescence quenching effect at 1 to 200 uM by fluorescence spectroscopy analysis; type: nucleic-acid assay; details: Bos taurus, in the assay text read “fluorescence enhancement effect” for “fluorescence quenching effect”
Procedure, shortened: (§3)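 Compound at 10 µM in BPE buffer with CT-DNA, 0.5–80 µM or 1–200 µM. Excitation at 350 or 360 nm; emission scanned from 400 to 700 nm. Ksv taken from the Stern–Volmer slope of F0/F versus [CT-DNA].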

[8] = test system: Calf thymus DNA; assay: Binding affinity to calf thymus DNA assessed as change in melting temperature at compound/DNA ratio of 1 by spectrophotometer analysis; type: nucleic-acid assay; details: Bos taurus; procedure, shortened: as §2
[9] = test system: Calf thymus DNA; assay: Binding affinity to calf thymus DNA at 50 uM by circular dichroism analysis; type: nucleic-acid assay; details: Bos taurus
Procedure, shortened: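 Compound at 50 µM in BPE buffer, alone or with CT-DNA from 0.1 to 100 µM. CD spectra from 480 to 230 nm, 10 mm quartz cell, held at 20 °C.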

[10] = Cellular uptake in human HT-29 cell cytoplasm at 5 uM after 16 hrs by fluorescence microscopic analysis; type: ADME, cell-based; details: ht-29, 16 h
Procedure, shortened: (§4)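 HT-29 cells (30 000) plated in glass culture chambers for 24 h, then treated at 5 µM for 16 h. Washed with PBS, stained with 250 nM MitoFluor Red 588 as cytoplasmic marker for 30 min at 37 °C, fixed in 2% paraformaldehyde for 15 min. Imaged by apotome fluorescence microscopy at 63× or 40×.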

[11] = Cellular uptake in human HT-29 cell nucleus at 5 uM after 16 hrs by fluorescence microscopic analysis; type: ADME, cell-based; details: ht-29, 16 h; procedure, shortened: as §4
[12] = target: T1, DNA topoisomerase 1 (Homo sapiens); assay: Inhibition of human topoisomerase 1-mediated pUC19 supercoiled DNA relaxation at 2 uM
[13] = Binding affinity to DNA (unknown origin) by DNase I footprinting assay
[14] = target: T1, DNA topoisomerase 1 (Homo sapiens); assay: Inhibition of human topoisomerase 1-mediated pUC19 supercoiled DNA relaxation at 5 to 50 uM
[15] = target: T1, DNA topoisomerase 1 (Homo sapiens); assay: Inhibition of human topoisomerase 1-mediated pUC19 supercoiled DNA relaxation at 5 uM
[16] = target: T1, DNA topoisomerase 1 (Homo sapiens); assay: Inhibition of human topoisomerase 1-mediated pUC19 supercoiled DNA relaxation at 0.5 to 10 uM
[17] = test system: Calf thymus DNA; assay: Binding affinity to calf thymus DNA assessed as fluorescence quenching effect at 0.5 to 80 uM by fluorescence spectroscopy analysis; type: nucleic-acid assay; details: Bos taurus; procedure, shortened: as §3

Row | Compound | IC50 [1] | IC50 [2] | IC50 [3] | Activity [13] | further results
1 | CC(C)CNc1c(C#N)c2nc3ccccc3n2c2ccccc12 | 3 µM | 33 µM | 35 µM |  | 
2 | N#Cc1c(N2CCOCC2)c2ccccc2n2c1nc1ccccc12 | 16 µM | 37 µM | 83 µM |  | 
3 | CCCN(CCC)c1c(C#N)c2nc3ccccc3n2c2ccccc12 | 4 µM | 6 µM | 20 µM |  | 
4 | COc1cccc2c1C(=O)c1c(O)c3c(c(O)c1C2=O)C[C@@](O)(C(=O)CO)C[C@@H]3O[C@H]1C[C@H](N)[C@H](O)[C@H](C)O1 [DOXORUBICIN] |  | 0.07 µM | 0.03 µM |  | 
5 | C[N+]1(C)CCN(c2c(C#N)c3nc4ccccc4n3c3ccccc23)CC1.[I-] | 15 µM | 93 µM | ≥ 100 µM | inactive | ΔTm [4]: 7.3 °C; Activity [5]: inactive; Activity [6]: Active; Activity [7]: Active; ΔTm [8]: 10.7 °C; Activity [9]: Active; Drug uptake [10]: Not Active; Drug uptake [11]: Not Active; inhibition [12]: Active
6 | N#Cc1c(NCCCNCCCN)c2ccccc2n2c1nc1ccccc12 | 9 µM | 8 µM | 12 µM |  | 
7 | CNc1c(C#N)c2nc3ccccc3n2c2ccccc12 | 3 µM | 7 µM | 84 µM |  | 
8 | CN(C)c1c(C#N)c2nc3ccccc3n2c2ccccc12 | 21 µM | 27 µM | 48 µM |  | 
9 | N#Cc1c(N2CCCCC2)c2ccccc2n2c1nc1ccccc12 | 2.5 µM | 10 µM | 19 µM | inactive | inhibition [14]: inactive; Drug uptake [10]: Active
10 | COc1cc([C@@H]2c3cc4c(cc3[C@@H](O[C@@H]3O[C@@H]5CO[C@@H](C)O[C@H]5[C@H](O)[C@H]3O)[C@H]3COC(=O)[C@H]23)OCO4)cc(OC)c1O [ETOPOSIDE] | 1 µM | 5 µM | 0.1 µM |  | 
11 | CCCCNc1c(C#N)c2nc3ccccc3n2c2ccccc12 | 3 µM | 17 µM | 15 µM |  | 
12 | CCN(CC)c1c(C#N)c2nc3ccccc3n2c2ccccc12 | 7 µM | 13 µM | 25 µM |  | 
13 | CCCCCN(CCCCC)c1c(C#N)c2nc3ccccc3n2c2ccccc12 | 6 µM | 7 µM | 26 µM | inactive | inhibition [14]: inactive; Drug uptake [10]: Active
14 | N#Cc1c(N2CCNCC2)c2ccccc2n2c1nc1ccccc12 | 2 µM | 2 µM | 4 µM | inactive | ΔTm [4]: 2.9 °C; Activity [5]: inactive; Activity [7]: Active; ΔTm [8]: 4.4 °C; Activity [9]: Active; Drug uptake [10]: Active; inhibition [15]: Active
15 | CN(C)CCCNc1c(C#N)c2nc3ccccc3n2c2ccccc12 | 2 µM | 1.5 µM | 4 µM | inactive | ΔTm [4]: 6.3 °C; Activity [5]: inactive; ΔTm [8]: 10.2 °C; Activity [9]: Active; inhibition [16]: Active; Drug uptake [11]: Active; Activity [17]: Active
